Assay results: ChEMBL document CHEMBL2176934 (J Med Chem, 2012)
Activity calls are given as the source filed them. No cut-off for these calls is given here.

How the values were obtained:
[1] = Inhibition of Cytochrome P450; assay type: ADME
[2] = Inhibition of LPA-induced proliferation of HLF incubated for 1 hr prior to LPA-challenge measured after 48 hrs by BrdU incorporation assay; details: Homo sapiens
[3] = biological target: Voltage-gated inwardly rectifying potassium channel KCNH2 (Homo sapiens, UniProt Q12809); test: Inhibition of human ERG
[4] = biological target: T1, Lysophosphatidic acid receptor 3 (Homo sapiens) (UniProt Q9UBY5); test: Antagonist activity at human recombinant LPA3 expressed in chem-1 cells assessed as inhibition of LPA-induced intracellular calcium mobilization at 30 uM incubated for 30 mins prior to LPA-challenge measured over 100 secs by FLIPR assay; assay type: functional, cell-based
T1 sequence (whole entry): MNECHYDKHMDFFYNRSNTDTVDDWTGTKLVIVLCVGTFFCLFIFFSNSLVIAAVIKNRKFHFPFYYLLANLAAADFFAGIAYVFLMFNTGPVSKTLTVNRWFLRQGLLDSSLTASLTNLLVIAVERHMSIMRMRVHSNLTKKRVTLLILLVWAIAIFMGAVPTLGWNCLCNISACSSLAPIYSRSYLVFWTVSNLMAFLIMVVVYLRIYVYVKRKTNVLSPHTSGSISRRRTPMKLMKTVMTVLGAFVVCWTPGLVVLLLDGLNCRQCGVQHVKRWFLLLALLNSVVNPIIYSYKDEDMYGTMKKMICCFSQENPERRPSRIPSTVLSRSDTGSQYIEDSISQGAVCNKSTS
Procedure, shortened: (§1)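 Calcium-optimized Chem-1 cells stably expressing human LPA1 or LPA3 (parental line with ionomycin as counterscreen), seeded 10,000/well the day before. Calcium-4 dye in HBSS/20 mM HEPES/2.5 mM probenecid loaded 30 min at 37 °C; compound added, 30 min at room temperature in the dark; LPA (18:1) 1 μM final. Peak fluorescence read over 100 s; IC50 from 10-concentration 4-parameter logistic fit, mean of at least three runs.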

[5] = biological target: T2, Lysophosphatidic acid receptor 1 (Homo sapiens, UniProt Q92633); test: Antagonist activity at human recombinant LPA1 expressed in chem-1 cells assessed as inhibition of LPA-induced intracellular calcium mobilization incubated for 30 mins prior to LPA-challenge measured over 100 secs by FLIPR assay; assay type: functional, cell-based; procedure, shortened: as §1
[6] = biological target: T2, Lysophosphatidic acid receptor 1; test: Antagonist activity at LPA1 in human lung fibroblasts assessed as inhibition of LPA-induced contraction after 18 hrs by 3D collagen gel contraction assay; assay type: functional
Procedure, shortened: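 NHLFs (healthy nonsmoking donors, passages 5–9) at 2.5 × 10⁵ cells/well, mixed 1:4 with collagen lattice; gels polymerized 2 h at 37 °C, then basal medium with 0.1% FBS, 0.1% fatty acid-free BSA and vehicle or antagonist added. Gels detached, LPA (18:1) 15 μM added; after 18 h, contraction quantified by gel disc weight.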

[7] = biological target: T2, Lysophosphatidic acid receptor 1; test: Antagonist activity at human recombinant LPA1 expressed in chem-1 cells assessed as inhibition of LPA-induced intracellular calcium mobilization at 30 uM incubated for 30 mins prior to LPA-challenge measured over 100 secs by FLIPR assay; assay type: functional, cell-based; procedure, shortened: as §1

T2 sequence (Q92633 whole entry): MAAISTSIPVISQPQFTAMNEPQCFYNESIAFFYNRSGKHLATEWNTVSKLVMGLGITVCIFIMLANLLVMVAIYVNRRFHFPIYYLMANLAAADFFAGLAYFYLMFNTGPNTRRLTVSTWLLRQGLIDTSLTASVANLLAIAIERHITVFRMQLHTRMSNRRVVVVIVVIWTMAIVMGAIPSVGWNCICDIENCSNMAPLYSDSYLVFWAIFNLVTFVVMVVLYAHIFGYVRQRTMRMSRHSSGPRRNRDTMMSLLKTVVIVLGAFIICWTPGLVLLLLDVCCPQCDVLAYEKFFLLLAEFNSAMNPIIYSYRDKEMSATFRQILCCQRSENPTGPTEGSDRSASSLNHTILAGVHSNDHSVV
Chain of Voltage-gated inwardly rectifying potassium channel KCNH2 (Q12809 whole entry): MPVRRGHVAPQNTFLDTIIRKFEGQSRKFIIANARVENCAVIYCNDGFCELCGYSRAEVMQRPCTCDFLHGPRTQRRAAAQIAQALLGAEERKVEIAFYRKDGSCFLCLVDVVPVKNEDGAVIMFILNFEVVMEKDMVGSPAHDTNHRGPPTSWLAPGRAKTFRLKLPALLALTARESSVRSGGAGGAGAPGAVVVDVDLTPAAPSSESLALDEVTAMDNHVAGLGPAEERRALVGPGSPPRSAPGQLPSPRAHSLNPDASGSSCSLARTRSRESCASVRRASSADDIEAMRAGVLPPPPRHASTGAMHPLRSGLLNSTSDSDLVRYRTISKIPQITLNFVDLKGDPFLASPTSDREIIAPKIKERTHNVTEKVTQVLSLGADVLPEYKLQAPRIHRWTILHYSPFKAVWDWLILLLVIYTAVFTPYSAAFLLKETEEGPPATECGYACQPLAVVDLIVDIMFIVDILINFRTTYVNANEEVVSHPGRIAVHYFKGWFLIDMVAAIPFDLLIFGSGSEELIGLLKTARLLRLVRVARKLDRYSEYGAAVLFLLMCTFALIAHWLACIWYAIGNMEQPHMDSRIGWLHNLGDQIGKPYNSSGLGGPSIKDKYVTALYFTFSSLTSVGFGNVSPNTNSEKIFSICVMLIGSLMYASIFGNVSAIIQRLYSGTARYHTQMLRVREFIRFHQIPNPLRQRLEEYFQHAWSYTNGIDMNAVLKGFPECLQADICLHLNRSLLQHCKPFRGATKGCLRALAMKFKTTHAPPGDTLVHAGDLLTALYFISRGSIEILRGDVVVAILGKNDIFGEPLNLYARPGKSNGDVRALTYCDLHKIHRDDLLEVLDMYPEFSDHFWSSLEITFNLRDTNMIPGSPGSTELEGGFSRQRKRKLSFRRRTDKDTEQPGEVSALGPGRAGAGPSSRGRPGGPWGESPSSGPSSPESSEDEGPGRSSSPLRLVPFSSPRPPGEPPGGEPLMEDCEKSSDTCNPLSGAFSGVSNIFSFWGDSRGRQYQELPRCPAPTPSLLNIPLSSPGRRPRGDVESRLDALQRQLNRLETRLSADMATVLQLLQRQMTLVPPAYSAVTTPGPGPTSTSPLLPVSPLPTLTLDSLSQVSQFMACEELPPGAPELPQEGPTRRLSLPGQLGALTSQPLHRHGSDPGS

| SMILES | inhibition (INH) [1] | inhibition [4] [%] | IC50 [5] [µM] | inhibition [6] | inhibition [7] [%] | IC50 [2] [µM] | inhibition (INH) [3] |
| --- | --- | --- | --- | --- | --- | --- | --- |
| CC[C@@H](C)OC(=O)Nc1c(C)nnn1-c1ccc(-c2ccc(C3(C(=O)O)CC3)cc2)cc1 | Not Active | 0 | – | – | – | 0.178 | Not Active |
| C[C@@H](OC(=O)Nc1c(-c2ccc(-c3ccccc3)cc2)cnn1C)c1ccccc1 | Not Active | – | – | – | – | – | Not Active |
| C[C@@H](OC(=O)Nc1c(-c2ccc(-c3ccc(C4(C(=O)O)CC4)cc3)cc2)cnn1C)c1cccc(C(F)(F)F)c1 | Not Active | – | 0.041 | – | – | 0.037 | Not Active |
| Cn1ncc(-c2ccc(-c3ccc(C4(C(=O)O)CC4)cc3)cc2)c1NC(=O)OC1CCC1 | Not Active | 13.7 | – | – | – | 0.192 | Not Active |
| Cc1nnn(-c2ccc(-c3ccc(C4(C(=O)NS(C)(=O)=O)CC4)cc3)cc2)c1NC(=O)O[C@H](C)c1ccccc1 | Not Active | 7 | 0.032 | – | – | 0.06 | Not Active |
| C[C@@H](OC(=O)Nc1c(-c2ccc(-c3ccc(C4(C(=O)NS(C)(=O)=O)CC4)cc3)cc2)nnn1C)c1cccc(C(F)(F)F)c1 | Not Active | – | 0.024 | inactive | – | 0.331 | Not Active |
| Cc1nnn(-c2ccc(-c3ccc(C4(C(=O)O)CC4)cc3)cc2)c1NC(=O)O[C@H](C)C(C)C | Not Active | 17 | – | – | – | 0.06 | Not Active |
| C[C@@H](OC(=O)Nc1c(-c2ccc(-c3ccc(C4(C(=O)O)CC4)cc3)cc2F)nnn1C)c1ccccc1 | Not Active | – | – | – | – | 0.002 | Not Active |
| CC(C)[C@@H](C)OC(=O)Nc1c(-c2ccc(-c3ccc(C4(C(=O)O)CC4)cc3)cc2)nnn1C | Not Active | 24 | – | – | – | 0.02 | Not Active |
| Cc1nnn(-c2ccc(-c3ccc(C4(C(=O)O)CC4)cc3)cc2)c1NC(=O)O[C@H](C)c1cccc(C(F)(F)F)c1 | Not Active | – | – | – | – | 1.2 | Not Active |
| Cc1nnn(-c2ccc(-c3ccc(C4(C(=O)O)CC4)cc3)cc2)c1NC(=O)O[C@H](C)c1ccccc1F | Not Active | 42 | – | – | – | 0.021 | Not Active |
| C[C@@H](OC(=O)Nc1c(-c2ccccc2)cnn1C)c1ccccc1 | Not Active | – | – | – | 65 | – | Not Active |
| Cc1nnn(-c2ccc(-c3ccc(C4(C(=O)O)CC4)cc3)cc2)c1NC(=O)OC(C)C1CCC1 (racemic) | Not Active | 26 | – | – | – | 0.189 | Not Active |
| C[C@H](OC(=O)Nc1c(-c2ccc(-c3ccc(C4(C(=O)O)CC4)cc3)cc2)nnn1C)c1cccc(C(F)(F)F)c1 | Not Active | – | – | – | – | – | Not Active |
| C[C@@H](OC(=O)Nc1c(-c2ccc(-c3ccc(C4(C(=O)O)CC4)cc3)cc2)nnn1C)c1cccc(C(F)(F)F)c1 | Not Active | – | 0.017 | – | – | 0.074 | Not Active |
| Cc1nnn(-c2ccc(-c3ccc(C4(C(=O)O)CC4)cc3)cc2)c1NC(=O)O[C@H](C)c1ccccc1C(F)(F)F | Not Active | 55 | – | – | – | 0.077 | Not Active |
| Cc1nnn(-c2ccc(-c3ccc(C4(c5nnn[nH]5)CC4)cc3)cc2)c1NC(=O)O[C@H](C)c1ccccc1 | Not Active | 28 | 0.023 | – | – | 0.105 | Not Active |
| Cc1nnn(-c2ccc(-c3ccc(C4(C(=O)O)CC4)cc3)cc2)c1NC(=O)OC(C)(C)C | Not Active | 0 | – | – | – | 1.62 | Not Active |
| COc1ccc(-c2cnn(C)c2NC(=O)O[C@H](C)c2ccccc2)cc1 | Not Active | – | – | – | – | – | Not Active |
| CCOC(=O)C1(c2ccc(-c3ccc(-c4cnn(C)c4NC(=O)O[C@H](C)c4ccccc4)cc3)cc2)CC1 | Not Active | – | – | – | 65 | – | Not Active |
| CC[C@@H](C)OC(=O)Nc1c(-c2ccc(-c3ccc(C4(C(=O)O)CC4)cc3)cc2)cnn1C | Not Active | 0 | – | – | – | 0.048 | Not Active |
| C[C@@H](OC(=O)Nc1c(-c2ccc(-c3ccc(C4(C(=O)O)CC4)cc3)cc2)cnn1C)c1ccccc1F | Not Active | – | – | – | – | 0.0045 | Not Active |
| C[C@@H](OC(=O)Nc1c(-c2ccc(-c3ccc(CC(=O)O)cc3)cc2)nnn1C)c1ccccc1 | Not Active | – | – | – | – | 0.06 | Not Active |
| C[C@@H](OC(=O)Nc1c(-c2ccc(-c3ccc(C4(C(=O)O)CC4)cc3)cc2)cnn1C)c1ccccc1 | Not Active | – | 0.021 | – | – | 0.0026 | Not Active |
| C[C@@H](OC(=O)Nc1c(-c2ccc(CC(=O)O)cc2)cnn1C)c1ccccc1 | Not Active | – | – | – | – | – | Not Active |

Second part, led by results:

| inhibition (INH) [1] | inhibition [4] [%] | IC50 [5] [µM] | inhibition [6] | inhibition [7] [%] | SMILES | IC50 [2] [µM] | inhibition (INH) [3] |
| --- | --- | --- | --- | --- | --- | --- | --- |
| Not Active | – | – | – | – | C[C@@H](OC(=O)Nc1c(-c2ccc(-c3ccc(C4(C(=O)NS(C)(=O)=O)CC4)cc3)cc2)nnn1C)c1ccccc1 | 0.004 | Not Active |
| Not Active | – | – | – | – | CC(OC(=O)Nc1c(-c2ccc(-c3ccc(C4(C(=O)O)CC4)cc3)cc2)cnn1C)c1ccc(F)cc1 (racemic) | 0.005 | Not Active |
| Not Active | 10 | – | – | 12 | C[C@@H](OC(=O)Nc1nnn(C)c1-c1ccc(-c2ccc(C3(C(=O)O)CC3)cc2)cc1)c1ccccc1 | – | Not Active |
| Not Active | 23 | – | – | – | C[C@@H](OC(=O)Nc1cnnn1-c1ccc(-c2ccc(C3(C(=O)O)CC3)cc2)cc1)c1ccccc1 | 0.04 | Not Active |
| Not Active | – | – | – | – | C[C@H](OC(=O)Nc1c(-c2ccccc2F)cnn1C)c1ccccc1Cl | – | Not Active |
| Not Active | – | – | – | – | C[C@@H](OC(=O)Nc1c(-c2ccc(C3CCC(CC(=O)O)CC3)cc2)nnn1C)c1ccccc1 (mixture of isomers) | 0.007 | Not Active |
| Not Active | 63 | 0.042 | – | – | CCc1nnn(-c2ccc(-c3ccc(C4(C(=O)O)CC4)cc3)cc2)c1NC(=O)O[C@H](C)c1ccccc1 | 0.016 | Not Active |
| Not Active | 9 | – | – | – | CC(C)[C@@H](C)OC(=O)Nc1c(-c2ccc(-c3ccc(C4(C(=O)O)CC4)cc3)cc2)cnn1C | 0.03 | Not Active |
| Not Active | – | – | – | – | C[C@@H](OC(=O)Nc1c(-c2ccc(-c3ccc(CC(=O)O)cc3)cc2)cnn1C)c1ccccc1 | 0.047 | Not Active |
| Not Active | – | – | – | – | C[C@@H](OC(=O)Nc1c(-c2ccc(-c3ccc(C4(C(=O)O)CC4)cc3)cc2)nnn1C)c1ccccc1 | 0.003 | Not Active |
| Not Active | 17 | – | – | 11 | C[C@@H](OC(=O)Nc1nncn1-c1ccc(-c2ccc(C3(C(=O)O)CC3)cc2)cc1)c1ccccc1 | – | Not Active |
| Not Active | 0 | – | – | 0 | Cn1ncc(-c2ccc(-c3ccc(C4(C(=O)O)CC4)cc3)cc2)c1NC(=O)OC1COC1 | – | Not Active |
| Not Active | 3 | – | – | 41 | Cc1nnn(-c2ccc(-c3ccc(CC(=O)O)cc3)cc2)c1NC(=O)O[C@H](C)c1ccccc1 | – | Not Active |
